Experimental data published in paper PMC2889672 (Biochemistry, 2010).

Tests used:
S. pneumoniae UPPS [1] = target: T1, S. pneumoniae UPPS (Streptococcus pneumoniae serotype 4, UniProt Q97SR4); assay: Biomol Green assay of UPPS activity; assay type: biochemical
T1 sequence (Q97SR4 1-252): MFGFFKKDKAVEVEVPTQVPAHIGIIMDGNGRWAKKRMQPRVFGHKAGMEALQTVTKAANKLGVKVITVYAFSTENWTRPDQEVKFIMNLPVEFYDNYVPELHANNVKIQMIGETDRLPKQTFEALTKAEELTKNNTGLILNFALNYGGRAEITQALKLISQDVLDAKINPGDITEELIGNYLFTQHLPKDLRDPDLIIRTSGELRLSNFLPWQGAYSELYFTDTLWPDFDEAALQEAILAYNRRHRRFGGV
Outline: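 His-tagged S. pneumoniae UPPS expressed in E. coli BL21(DE3) and purified by Ni-NTA and size exclusion, then mixed 1:2 (w/v) with liposomes of total E. coli lipid extract. Released phosphate quantified with Biomol Green reagent.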

S. pneumoniae UPPS [2] = target: T1, S. pneumoniae UPPS; assay: Photo-cross-linking with Photo-probe and mass spectrometry; assay type: binding; details: 30 μM UPPS, 30 μM Photo-probe, UV 350 nm 10 min
S. pneumoniae UPPS [3] = target: T1, S. pneumoniae UPPS; assay: Protein fluorescence binding experiments; details: excitation 285 nm; 1 μM UPPS, 5 μM compound
Outline: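 Intrinsic protein fluorescence: emission scanned 300−500 nm at excitation 285 nm. Buffer: 100 mM HEPES pH 7.3, 0.5 mM MgCl2, 50 mM KCl, 1.25% DMSO. Test compound (final 5 μM) preincubated 15 min with UPPS (final 1 μM) before adding FsPP (15 μM), IsPP (40 μM) or both. Spectra are averages of two scans.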

| Structure (SMILES) | IC50 (S. pneumoniae UPPS [1]) | binding to and modification of UPPS in the absence of substrate (S. pneumoniae UPPS [2]) | change of intrinsic fluorescence of S. pneumoniae UPPS upon addition of compound (S. pneumoniae UPPS [3]) |
| --- | --- | --- | --- |
| O=C(Nc1ccc(C(=O)c2ccccc2)cc1)C1=C(O)C(CCc2ccccc2)NC1=O (stereo not shown) [Photo-probe, N-(4-Benzoylphenyl)-4-hydroxy-2-oxo-5-phenethyl-2,5-dihydro-1H-pyrrole-3-carboxamide] | 630 nM | bound to and modified UPPS | – |
| CC1(Cc2ccccc2)NC(=O)C(C(=O)Nc2ccc(C3CCCCC3)cc2)=C1O (stereo not shown) [compound 1, 5-benzyl-4-hydroxy-5-methyl-2-oxo-2,5-dihydro-1H-pyrrole-3-carboxylic acid (4-cyclohexylphenyl)amide] | 450 nM | – | increased |
